The results in this text go back to ChEMBL document CHEMBL1151781, “Selectivity of inhibitors of endocannabinoid biosynthesis evaluated by activity-based protein profiling” (Bioorg Med Chem Lett, 2008).

Activity calls are given as the source filed them. No cut-off for these calls is given here.

The target of assay [1] is T1, Lysophosphatidylserine lipase ABHD12 (Mus musculus) (UniProt Q99LR1).
T1 sequence (whole entry): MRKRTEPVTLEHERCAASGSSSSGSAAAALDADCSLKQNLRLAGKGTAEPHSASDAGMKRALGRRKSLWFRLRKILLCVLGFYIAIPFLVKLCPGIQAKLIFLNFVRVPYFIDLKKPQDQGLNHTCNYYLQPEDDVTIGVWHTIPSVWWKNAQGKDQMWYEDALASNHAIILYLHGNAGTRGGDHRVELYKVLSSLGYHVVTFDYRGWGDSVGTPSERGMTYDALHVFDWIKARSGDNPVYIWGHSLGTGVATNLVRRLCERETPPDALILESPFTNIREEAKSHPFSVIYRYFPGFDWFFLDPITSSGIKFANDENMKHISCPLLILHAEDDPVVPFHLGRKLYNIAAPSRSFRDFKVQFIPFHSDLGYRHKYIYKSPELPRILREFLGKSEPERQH
To be noted: Brain, 5 uM.

For assay [2], the target named is T2, Phosphatidylserine lipase ABHD16A (Mus musculus) (UniProt Q9Z1Q2).
T2 sequence (whole entry): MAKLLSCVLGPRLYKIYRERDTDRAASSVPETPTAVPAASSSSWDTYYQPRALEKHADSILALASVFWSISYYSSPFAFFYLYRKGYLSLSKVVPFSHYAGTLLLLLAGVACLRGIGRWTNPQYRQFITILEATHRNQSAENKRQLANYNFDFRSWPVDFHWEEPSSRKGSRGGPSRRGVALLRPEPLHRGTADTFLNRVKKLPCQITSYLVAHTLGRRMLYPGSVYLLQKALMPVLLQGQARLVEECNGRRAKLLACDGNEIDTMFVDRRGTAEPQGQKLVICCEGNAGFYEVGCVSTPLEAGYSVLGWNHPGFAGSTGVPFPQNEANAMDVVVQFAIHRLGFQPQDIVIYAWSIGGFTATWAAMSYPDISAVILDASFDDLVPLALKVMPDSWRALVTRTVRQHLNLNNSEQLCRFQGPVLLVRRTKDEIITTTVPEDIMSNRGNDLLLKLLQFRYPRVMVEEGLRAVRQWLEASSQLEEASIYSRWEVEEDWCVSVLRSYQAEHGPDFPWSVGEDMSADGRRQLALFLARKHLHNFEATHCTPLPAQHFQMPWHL
The note with it: Brain, 5 uM.

Assay [3] deals with T3, Platelet-activating factor acetylhydrolase (Mus musculus) (UniProt Q60963).
T3 sequence (whole entry): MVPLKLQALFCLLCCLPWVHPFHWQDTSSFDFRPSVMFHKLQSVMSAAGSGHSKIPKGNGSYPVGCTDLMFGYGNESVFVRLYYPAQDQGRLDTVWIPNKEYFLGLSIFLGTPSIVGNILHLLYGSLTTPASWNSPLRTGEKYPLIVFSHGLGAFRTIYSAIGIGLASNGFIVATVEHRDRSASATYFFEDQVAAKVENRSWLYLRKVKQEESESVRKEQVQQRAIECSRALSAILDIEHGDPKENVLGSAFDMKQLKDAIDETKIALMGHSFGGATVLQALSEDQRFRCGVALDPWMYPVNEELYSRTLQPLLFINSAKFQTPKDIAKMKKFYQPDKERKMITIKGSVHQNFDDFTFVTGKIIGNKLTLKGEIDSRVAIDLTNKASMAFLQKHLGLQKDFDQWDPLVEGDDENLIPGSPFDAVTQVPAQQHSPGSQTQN
The note with it: Brain, 50 uM.

For assay [4], the target named is T4, Neutral cholesterol ester hydrolase 1 (Mus musculus) (UniProt Q8BLF1).
T4 sequence (whole entry): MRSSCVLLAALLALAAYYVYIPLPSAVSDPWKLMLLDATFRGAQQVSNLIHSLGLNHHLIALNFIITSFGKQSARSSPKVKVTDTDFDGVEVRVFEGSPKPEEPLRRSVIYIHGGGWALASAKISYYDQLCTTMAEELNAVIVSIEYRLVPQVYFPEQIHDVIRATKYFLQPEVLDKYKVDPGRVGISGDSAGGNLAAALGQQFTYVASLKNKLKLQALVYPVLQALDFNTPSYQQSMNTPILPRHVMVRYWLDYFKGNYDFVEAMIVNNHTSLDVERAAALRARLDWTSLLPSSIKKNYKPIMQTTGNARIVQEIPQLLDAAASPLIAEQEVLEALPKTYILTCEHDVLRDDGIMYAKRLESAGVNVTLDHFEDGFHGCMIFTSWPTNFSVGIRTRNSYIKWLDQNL
Briefly: Inhibition of KIAA1363 in mouse brain assessed as reduction in spectral count at 50 uM treated for 30 mins by ABPP-MudPIT assay relative to control. It counts as tissue-based. An outline of the steps: (§1)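 Mouse brain proteome was treated with inhibitor at the stated single concentration, or DMSO as control, for 30 min. FP-biotin (5 μM) was then added for 120 min, followed by avidin enrichment and LC-MS (ABPP-MudPIT). Runs were in triplicate. Only hydrolases with >15 average spectral counts in control were quantified. Blockade is the percent reduction in average spectral counts versus DMSO; >60% defined a target.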

Assay [5] deals with T3, Platelet-activating factor acetylhydrolase (Mus musculus). The experiment in a line: Inhibition of PLA2g7 in mouse brain assessed as reduction in spectral count at 5 uM treated for 30 mins by ABPP-MudPIT assay relative to control. It counts as tissue-based. An outline of the steps: as §1
In assay [6] the target is Hormone-sensitive lipase (Mus musculus) (UniProt P54310). Briefly: Inhibition of HSL in mouse brain assessed as reduction in spectral count at 50 uM treated for 30 mins by ABPP-MudPIT assay relative to control. The format is tissue-based. An outline of the steps: as §1
Sequence of Hormone-sensitive lipase (Mus musculus) (P54310 whole entry): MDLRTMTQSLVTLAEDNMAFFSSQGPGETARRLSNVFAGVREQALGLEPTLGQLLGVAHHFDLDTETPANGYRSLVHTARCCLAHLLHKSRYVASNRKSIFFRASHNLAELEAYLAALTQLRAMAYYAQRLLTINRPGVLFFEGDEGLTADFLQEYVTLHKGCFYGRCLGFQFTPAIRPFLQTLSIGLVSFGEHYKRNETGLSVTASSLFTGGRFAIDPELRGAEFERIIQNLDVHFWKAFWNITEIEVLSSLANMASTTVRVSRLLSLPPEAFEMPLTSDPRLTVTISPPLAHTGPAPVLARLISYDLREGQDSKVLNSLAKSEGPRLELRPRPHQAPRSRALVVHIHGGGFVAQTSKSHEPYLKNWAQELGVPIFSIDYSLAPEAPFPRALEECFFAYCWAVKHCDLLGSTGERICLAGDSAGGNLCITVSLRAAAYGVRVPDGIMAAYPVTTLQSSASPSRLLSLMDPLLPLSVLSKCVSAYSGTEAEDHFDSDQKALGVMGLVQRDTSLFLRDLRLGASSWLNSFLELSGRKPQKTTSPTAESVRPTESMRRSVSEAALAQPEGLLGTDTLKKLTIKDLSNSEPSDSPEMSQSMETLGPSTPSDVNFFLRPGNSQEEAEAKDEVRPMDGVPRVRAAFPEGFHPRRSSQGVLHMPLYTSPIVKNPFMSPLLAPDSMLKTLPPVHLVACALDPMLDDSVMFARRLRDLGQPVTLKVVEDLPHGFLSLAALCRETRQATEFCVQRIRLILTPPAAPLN
Assay [7] concerns the target Acetylcholinesterase (Mus musculus) (UniProt P21836). The experiment in a line: Inhibition of AChE in mouse brain assessed as reduction in spectral count at 5 uM treated for 30 mins by ABPP-MudPIT assay relative to control. It counts as tissue-based. An outline of the steps:
as §1

Assay [8] has the same target. Briefly: Inhibition of AChE in mouse brain by LC-MS analysis. It counts as tissue-based.
For assay [9], the target named is Diacylglycerol lipase-beta (Homo sapiens, UniProt Q8NCG7). The experiment in a line: Inhibition of human recombinant DAGLbeta overexpressed in african green monkey COS7 cells. The format is cell-based, COS-7.
Sequence of Diacylglycerol lipase-beta (Q8NCG7 whole entry): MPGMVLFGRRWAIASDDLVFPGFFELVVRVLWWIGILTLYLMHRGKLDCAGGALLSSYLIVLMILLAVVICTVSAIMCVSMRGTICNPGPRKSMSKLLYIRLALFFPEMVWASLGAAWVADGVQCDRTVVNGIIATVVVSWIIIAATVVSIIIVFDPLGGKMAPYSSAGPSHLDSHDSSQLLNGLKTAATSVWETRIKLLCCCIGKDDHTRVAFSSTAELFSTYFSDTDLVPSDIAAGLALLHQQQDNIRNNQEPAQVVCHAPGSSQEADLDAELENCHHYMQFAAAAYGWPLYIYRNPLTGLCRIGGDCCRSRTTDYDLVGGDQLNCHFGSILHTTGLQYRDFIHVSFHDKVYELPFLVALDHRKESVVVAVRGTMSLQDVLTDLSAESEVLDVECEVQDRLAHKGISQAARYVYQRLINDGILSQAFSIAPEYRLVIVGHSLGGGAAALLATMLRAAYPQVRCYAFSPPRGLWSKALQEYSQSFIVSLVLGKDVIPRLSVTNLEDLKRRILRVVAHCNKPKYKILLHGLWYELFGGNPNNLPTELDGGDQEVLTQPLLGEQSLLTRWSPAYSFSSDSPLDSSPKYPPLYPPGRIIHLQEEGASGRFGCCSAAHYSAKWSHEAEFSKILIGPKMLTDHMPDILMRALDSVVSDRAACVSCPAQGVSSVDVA

Sequence of Acetylcholinesterase (Mus musculus) (P21836 whole entry): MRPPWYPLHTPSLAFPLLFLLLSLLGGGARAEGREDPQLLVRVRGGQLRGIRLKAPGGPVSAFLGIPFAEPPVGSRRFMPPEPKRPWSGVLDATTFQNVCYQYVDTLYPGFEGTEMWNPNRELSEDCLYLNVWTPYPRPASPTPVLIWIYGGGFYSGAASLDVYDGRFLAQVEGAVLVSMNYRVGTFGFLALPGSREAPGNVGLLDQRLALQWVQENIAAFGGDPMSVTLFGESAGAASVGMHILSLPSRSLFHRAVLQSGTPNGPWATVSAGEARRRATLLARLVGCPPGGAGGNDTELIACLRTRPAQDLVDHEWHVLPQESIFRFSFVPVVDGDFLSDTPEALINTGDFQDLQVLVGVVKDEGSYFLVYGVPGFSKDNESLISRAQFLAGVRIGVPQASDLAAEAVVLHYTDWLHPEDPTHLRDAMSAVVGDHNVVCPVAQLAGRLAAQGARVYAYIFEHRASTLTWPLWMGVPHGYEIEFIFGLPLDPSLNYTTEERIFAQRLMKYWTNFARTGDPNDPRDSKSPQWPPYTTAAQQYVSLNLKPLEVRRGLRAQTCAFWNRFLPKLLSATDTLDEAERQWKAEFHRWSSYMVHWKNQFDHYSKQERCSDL

Take `CCCCCCCCCCC[C@@H](C[C@@H]1OC(=O)[C@H]1CCCCCC)OC(=O)[C@H](CC(C)C)NC=O` [ORLISTAT]: the inhibition in assay [1], in [2] and in assay [3] was over 60% in each case.

With `O=C(NCCCCCCNC(=O)ON=C1CCCCC1)ON=C1CCCCC1`, the inhibition was over 60% in assay [4], over 60% in [5], under 60% in assay [6] and over 60% in assay [7]. Besides, the outcome in assay [8] was Active. The IC50 in assay [9] was 60 nM.

As usually defined, the inhibition is the percentage by which the read-out fell short of the control. What is called IC50 is the concentration at which inhibition is half-maximal.
